Assay outcomes from PubChem BioAssay.
A selection: hits, their analogues and other compounds. The true share with any hit is near 2%.
NR2E3 ag-1 – inhibitors of NR2E3-RetCOR corepressor binding, primary screen, NR2E3 agonist project, biochemical, TR-FRET, GST-NR2E3, biotin-RetCOR | Photoreceptor-specific nuclear receptor (Homo sapiens), Q9Y5X4 | inhibition of corepressor binding, % at 4.78 µM | 1536-well | 320,000 compounds, 0.12% hits | AID 2300, 2010;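 active = percent inhibition above the cutoff of mean plus 3 SD of all tested compounds, set per screening campaign, cut at about 20% in these data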;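 also: 0% = DMSO wells and 100% = biotin wells as full block of FRET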
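Material: NR2E3–RetCOR corepressor complex | Quantity: 1.35 nM GST-tagged NR2E3 final | Schedule: 5 h at 4 °C | Replication: Singlicate compound wells | Reagent: RetCOR corepressor, biotinylated, 7 nM | Controls: Biotin wells as high control, 0.6% DMSO wells as low control | Signal: TR-FRET, Eu(K)-anti-GST donor, streptavidin-D2 acceptor, ex 340, em 617/671 nm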
NR2E3 ag-2 – NR2E3 agonists in two-hybrid cells, primary screen, cell-based, luminescence, CHO-S, Gal4-NCOR/VP16-NR2E3. Photoreceptor-specific nuclear receptor (Homo sapiens), Q9Y5X4. luciferase. inhibition of corepressor binding, % at 3.98 µM. 360,000 compounds, 0.35% hits. AID 602229, 2012;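 active = inhibition above the mean of all tested compounds plus 3 SD, cut at about 70% in these data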;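 also: 0% = DMSO with NR2E3 transfected cells and 100% = cells lacking NR2E3 construct; higher means lower luciferase signal from less NR2E3 corepressor binding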
PG9 binder – binders of HIV-1 gp120 antibody PG9, primary screen, biochemical, TR-FRET. 360,000 compounds, 0.43% hits. TR-FRET gp120-PG9 antibody binding. AID 624416, 2012. inhibition, % at 6.7 µM; in the data active = inhibition above about 8.5%
NR1D1 modulator – modulators of Rev-erb alpha DNA binding, primary screen, biochemical, FITC-DNA, fluorescence polarization, uHTS; Nuclear receptor subfamily 1 group D member 1 (Homo sapiens), P20393; Rev-erbα–FITC-DNA binding, 90 min; activity, % at 10 µM; 370,000 compounds, 0.79% hits; AID 1259318, 2017;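 active = activity above about 14%, limit read from the data; passing the limit was not always enough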;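 also: 0% = DMSO wells with 35 nM protein and 100% = DMSO wells with 750 nM protein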
Neddylation inh – inhibitors of cullin neddylation, primary screen, biochemical, TR-FRET, uHTS, NAE and Ubc12; AID 651699, 2012; 360,000 compounds, 0.58% hits; calls only at 25 µM; in the data active = inhibition above about 36%
NR2E3 ag confirm – NR2E3 agonists, confirmation, biochemical, TR-FRET; shares compounds with NR2E3 ag-1; activation (reported as inhibition), % at 3.98 µM; cell-free NR2E3 corepressor release, 5 h; 360 compounds, 39% hits; in the data active = activation above about 20%
PPARg-NCOR2 ag – agonists of PPARg-NCOR2 corepressor interaction, counter-screen for NR2E3 agonist project, biochemical, TR-FRET | shares compounds with NR2E3 ag-1 | TR-FRET PPARg-NCOR2 coregulator interaction | inhibition, % at 3.98 µM | 360 compounds, 45% hits; in the data active = inhibition above about 20%;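 also: 0% = DMSO vehicle and 100% = wells without protein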
Target sequence (P37231 whole entry, looked up): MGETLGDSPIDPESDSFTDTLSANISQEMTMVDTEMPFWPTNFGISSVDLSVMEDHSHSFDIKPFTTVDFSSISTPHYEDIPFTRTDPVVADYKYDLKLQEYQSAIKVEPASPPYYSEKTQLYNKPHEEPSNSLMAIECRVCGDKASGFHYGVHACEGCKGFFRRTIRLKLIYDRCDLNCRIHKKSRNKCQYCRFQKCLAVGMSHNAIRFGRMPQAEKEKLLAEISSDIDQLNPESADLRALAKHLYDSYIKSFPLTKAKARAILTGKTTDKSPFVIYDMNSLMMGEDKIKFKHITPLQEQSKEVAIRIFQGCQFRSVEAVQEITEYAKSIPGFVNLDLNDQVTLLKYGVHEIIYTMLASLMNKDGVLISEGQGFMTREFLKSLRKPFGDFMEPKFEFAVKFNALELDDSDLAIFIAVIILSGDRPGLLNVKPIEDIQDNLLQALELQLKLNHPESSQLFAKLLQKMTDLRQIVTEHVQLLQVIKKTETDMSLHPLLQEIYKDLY
Target sequence (Q9Y618 whole entry, looked up): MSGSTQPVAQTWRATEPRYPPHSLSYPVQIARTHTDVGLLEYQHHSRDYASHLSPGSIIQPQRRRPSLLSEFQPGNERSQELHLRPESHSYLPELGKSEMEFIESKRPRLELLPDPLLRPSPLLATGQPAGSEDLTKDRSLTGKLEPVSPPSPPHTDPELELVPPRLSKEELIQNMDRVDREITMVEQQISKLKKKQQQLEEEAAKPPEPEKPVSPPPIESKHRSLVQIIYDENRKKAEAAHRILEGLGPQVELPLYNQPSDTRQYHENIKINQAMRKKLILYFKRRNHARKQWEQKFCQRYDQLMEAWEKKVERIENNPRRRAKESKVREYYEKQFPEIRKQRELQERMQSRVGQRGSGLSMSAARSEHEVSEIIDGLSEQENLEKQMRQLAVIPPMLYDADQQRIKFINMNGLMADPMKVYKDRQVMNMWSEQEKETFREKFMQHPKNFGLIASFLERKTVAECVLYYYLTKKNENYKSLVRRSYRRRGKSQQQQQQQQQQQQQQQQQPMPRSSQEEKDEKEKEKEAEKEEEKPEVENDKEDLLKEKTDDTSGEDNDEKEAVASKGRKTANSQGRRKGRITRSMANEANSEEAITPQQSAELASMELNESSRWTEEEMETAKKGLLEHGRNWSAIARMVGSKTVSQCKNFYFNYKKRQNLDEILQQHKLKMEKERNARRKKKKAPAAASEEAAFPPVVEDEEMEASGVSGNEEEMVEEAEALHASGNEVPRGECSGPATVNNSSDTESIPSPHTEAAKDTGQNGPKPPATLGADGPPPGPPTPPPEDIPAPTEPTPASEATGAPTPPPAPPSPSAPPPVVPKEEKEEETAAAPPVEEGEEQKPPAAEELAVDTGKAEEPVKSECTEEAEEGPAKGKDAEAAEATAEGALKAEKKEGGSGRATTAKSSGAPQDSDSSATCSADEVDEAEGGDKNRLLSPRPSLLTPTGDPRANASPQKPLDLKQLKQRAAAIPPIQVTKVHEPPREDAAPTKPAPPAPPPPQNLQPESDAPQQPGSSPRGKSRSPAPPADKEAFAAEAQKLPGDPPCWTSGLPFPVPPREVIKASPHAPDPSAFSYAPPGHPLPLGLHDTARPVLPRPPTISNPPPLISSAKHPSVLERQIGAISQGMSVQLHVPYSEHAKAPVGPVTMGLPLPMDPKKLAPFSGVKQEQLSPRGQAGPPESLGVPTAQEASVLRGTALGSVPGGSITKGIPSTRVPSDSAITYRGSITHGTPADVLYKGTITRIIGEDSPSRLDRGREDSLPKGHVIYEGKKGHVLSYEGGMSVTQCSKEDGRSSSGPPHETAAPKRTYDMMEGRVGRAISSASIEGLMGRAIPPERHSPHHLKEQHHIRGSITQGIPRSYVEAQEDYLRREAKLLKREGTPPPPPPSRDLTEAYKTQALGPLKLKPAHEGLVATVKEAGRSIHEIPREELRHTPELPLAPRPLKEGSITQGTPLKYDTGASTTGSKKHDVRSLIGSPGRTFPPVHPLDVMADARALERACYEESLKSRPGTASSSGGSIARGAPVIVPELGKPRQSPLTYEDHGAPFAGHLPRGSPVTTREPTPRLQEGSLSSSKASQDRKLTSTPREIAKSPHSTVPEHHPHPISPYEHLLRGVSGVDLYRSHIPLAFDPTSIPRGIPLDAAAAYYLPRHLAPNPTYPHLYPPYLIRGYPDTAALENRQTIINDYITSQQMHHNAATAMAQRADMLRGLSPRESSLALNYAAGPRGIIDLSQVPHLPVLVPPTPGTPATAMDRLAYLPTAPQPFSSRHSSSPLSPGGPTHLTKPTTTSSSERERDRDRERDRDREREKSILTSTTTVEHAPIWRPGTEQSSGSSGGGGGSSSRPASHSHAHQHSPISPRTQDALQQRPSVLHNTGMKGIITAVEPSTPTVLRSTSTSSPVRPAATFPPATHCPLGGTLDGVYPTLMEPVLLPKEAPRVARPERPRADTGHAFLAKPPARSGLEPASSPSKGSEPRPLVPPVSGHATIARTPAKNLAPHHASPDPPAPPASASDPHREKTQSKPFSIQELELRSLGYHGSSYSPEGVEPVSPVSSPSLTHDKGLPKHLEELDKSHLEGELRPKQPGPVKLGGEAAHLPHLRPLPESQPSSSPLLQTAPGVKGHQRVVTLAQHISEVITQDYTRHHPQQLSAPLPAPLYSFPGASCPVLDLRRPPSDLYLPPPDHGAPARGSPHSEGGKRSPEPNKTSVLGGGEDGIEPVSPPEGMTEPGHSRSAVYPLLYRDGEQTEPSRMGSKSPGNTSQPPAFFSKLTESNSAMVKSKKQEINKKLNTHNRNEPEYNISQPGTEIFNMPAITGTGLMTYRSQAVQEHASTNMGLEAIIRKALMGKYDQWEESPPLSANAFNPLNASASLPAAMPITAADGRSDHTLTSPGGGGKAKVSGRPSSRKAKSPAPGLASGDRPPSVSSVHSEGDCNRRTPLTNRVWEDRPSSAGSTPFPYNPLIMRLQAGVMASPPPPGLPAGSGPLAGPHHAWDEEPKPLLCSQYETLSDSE
* marks the source's active call; other numbers are inactive results; i = inactive; x = no result shown; + = active, no number.

SMILES	NR2E3 ag-1	NR2E3 ag-2	PG9 binder	NR1D1 modulator	Neddylation inh	NR2E3 ag confirm	PPARg-NCOR2 ag
O=C(CSc1nc2ccc(Cl)cc2[nH]1)Nc1ccc2c(c1)CCC2	32.3*	-18.0	-1.7	3.5	i	-6.1	-4.6
Cc1cc(NC2CCCC2)n2nc(C)c(-c3ccccc3)c2n1	-3.8	-89.6	-0.5	-1.0	x	x	x
COC(=O)[C@]12C[C@H](CC(=O)NCCc3ccccc3OC)C(=O)N(CCc3ccc(OC)c(OC)c3)C1=C[C@H](COCc1ccccc1)O[C@@H]2C	x	x	x	6.4	x	x	x
Cc1ccccc1Nc1cc2ccccc2c(=O)[nH]1	24.6*	13.3	x	x	i	15.6	9.8
Fc1ccc(NCc2nnc(SCc3nnc(-c4ccccc4)o3)n2CC2CCCO2)cc1 (centres undefined)	35.6*	-5.3	0.5	1.9	i	-17.7	4.5
COCCCNc1nc2ccccc2nc1NS(=O)(=O)c1ccc(C)c(C)c1	-0.2	21.0	-1.8	6.6	+	x	x
c1ccc2c(c1)-c1cccc3c1c-2cc1ccccc13	24.8*	x	x	x	x	-6.7	-3.8
CS(=O)(=O)C1=NSC2=NC(=O)/C(=C\c3ccc(-c4ccccc4)o3)C(=N)N21	6.5	x	x	x	x	x	x
COc1ccccc1-c1noc2c1C(=O)N(Cc1cn(Cc3ccccc3)nn1)CC2	x	-2.0	-1.6	5.3	i	x	x
Cc1ccc(CNC(=O)Cn2nnc(C(=O)Nc3ccc(Br)cc3)c2N)cc1	2.7	16.7	-0.2	-7.2	i	x	x
CN(Cc1ccccc1)C(=O)OCc1cn(Cc2ccccc2C(F)(F)F)nn1	x	x	x	-0.5	x	x	x
Cc1oc2c(cc(NS(=O)(=O)c3ccc(C(C)C)cc3)c3ccccc32)c1C(=O)O	1.7	-2.0	-3.3	-3.8	i	x	x
CC(=O)c1ccc(OCCCC(=O)N(CCC2=CCCCC2)c2c(N)n(Cc3ccccc3)c(=O)[nH]c2=O)cc1	1.5	7.7	0.5	-1.9	i	x	x
O=C(Nc1nnc(Cc2ccccc2)s1)c1cccs1	27.0*	-29.8	1.8	13.9	i	-2.0	4.2
COCCN1C(=O)C(O)=C(C(=O)c2ccco2)C1c1cccc(Oc2ccccc2)c1 (centres undefined)	22.6*	-18.3	2.0	2.1	i	5.7	28.1*
Cn1c(/C=C/c2ccccc2[N+](=O)[O-])nc2ccccc2c1=O	x	-18.3	0.7	5.0	i	x	x
COc1ccc2c(C=O)c[nH]c2c1	-2.7	11.2	0.5	-0.6	i	x	x
O=S(=O)(c1ccccc1F)N1CCC(c2nc3ccccc3o2)CC1	x	x	x	-0.5	x	x	x
CCOC(=O)C1Nc2ccc(C(=O)O)cc2C2C=CCC12 (centres undefined)	29.6*	-37.4	-3.5	14.3	i	11.3	7.0
NC(=O)NOCc1ccc(Cl)cc1Cl	1.8	-12.3	-0.8	-2.5	i	x	x
COc1ccc(CNC(=O)COC(=O)CN2C(=O)C3CC=CCC3C2=O)cc1 (centres undefined)	x	7.5	2.0	-0.4	i	x	x
O=[N+]([O-])c1ccc(OC[C@@H](O)CN2CCC(C(O)(c3ccccc3)c3ccccc3)CC2)c(Cl)c1	x	x	x	-0.8	x	x	x
Cc1occc1C(=O)N/N=C/c1sc(N2CCOCC2)nc1-c1ccccc1	-2.7	-11.7	2.6	3.0	i	x	x
Cn1ccc2ccc(-c3ccc4c(c3)[C@]3(CCC[C@@H](OCc5ccccc5)[C@@H]3NC(=O)CCc3ccccc3)C(=O)N4Cc3ccccc3)cc21	x	x	x	2.5	x	x	x
Nc1ccn(C2O[C@H](CO)[C@@H](O)[C@@H]2O)c(=O)n1 (some centres undefined)	x	x	x	-5.8	x	x	x
SMILES	NR2E3 ag-1	NR2E3 ag-2	PG9 binder	NR1D1 modulator	Neddylation inh	NR2E3 ag confirm	PPARg-NCOR2 ag
CCCCC1=CC2=C(c3ccco3)C(=O)C(C)(OC(=O)c3ccc(OC)cc3)C(=O)C2=CN1c1ccccc1 (centres undefined)	33.9*	-46.4	x	x	i	-5.8	-3.4
COc1ccc(-c2nc(C#N)c(NCc3cccnc3)o2)cc1OC	-3.2	-0.6	-3.7	1.6	+	x	x
Cc1cc(C(=O)O)ccc1-n1c(C)ccc1C	21.4*	x	x	x	x	22.8*	-3.8
CCN1C(=O)/C(=C2/C=Cc3cc(C)ccc3N2CC)N(C)C1=S	-17.3	-15.6	-23.4	-1.7	i	x	x
CCc1nnc(NC(=O)c2sc3nc4cc(C)ccc4cc3c2N)s1	36.8*	-34.6	-9.6	-1.9	i	-8.9	-4.7
Cc1cc(C)cc(-n2c(C)cc(C=C(C#N)C#N)c2C)c1	4.4	-0.4	28.1*	8.8	i	x	x
O=C(Nc1nnc(SCc2ccc(F)cc2)s1)c1cccnc1Cl	2.3	5.6	-0.7	-3.2	i	x	x
O=C(CNC(=O)c1cccs1)N/N=C/c1c(F)cccc1Cl	1.6	-18.2	0.2	-1.9	i	x	x
Cc1oc2c(c1C(=O)NCc1cccnc1)C(=O)c1ccccc1C2=O	21.7*	x	x	x	x	18.5	-0.1
O=C(CSc1nc2ccccc2c(=O)n1-c1ccccc1Cl)Nc1cccc(S(=O)(=O)N2CCOCC2)c1	25.2*	-6.8	-2.9	12.8	i	-5.7	-7.7
COc1ccc(Cn2c(-c3ccc(OC)cc3)nc3c(c(=O)c4ccccc4n3C)c2=O)cc1	41.2*	x	x	x	x	28.9*	20.4*
O=S(=O)(NCc1cccs1)c1cccc(S(=O)(=O)N2CCCCC2)c1	34.4*	-11.1	2.4	3.6	i	-6.2	-6.4
CCCn1c(C)cs/c1=N\C(=S)Nc1ccccc1	25.6*	0.7	-0.2	16.6	i	17.2	14.3
O=C(N/N=C/c1ccccn1)c1cc(-c2ccc(Cl)cc2)nc2ccccc12	-1.1	-21.7	0.6	0.9	i	x	x
